# Screening results from PubChem.
# CHRM4 PAM = positive allosteric modulators of human muscarinic M4 receptor; P08173; CHO-K1 hM4/Gqi5, Fluo-8 calcium fluorescence, ACh EC20; 0% = ACh EC20, 100% = maximal ACh; activation, % at 3 µM; 0.4% of 360,000 active;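 active = activation above its plate's cutoff, the mean activation of sample wells plus 3 SD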
# M5 PAM = positive allosteric modulators of human muscarinic M5 receptor; P08912; CHO-K1 hM5, Fluo-8 calcium, ACh EC20 PAM; 0% = ACh EC20, 100% = ACh EC100; activation, % at 3 µM; 0.3% of 360,000 active; AID 624038;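 active = activation above the run cutoff, the mean activation of all test compounds plus 3 SD, cut at about 18% in these data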
# Target sequence (P08912 whole entry, looked up): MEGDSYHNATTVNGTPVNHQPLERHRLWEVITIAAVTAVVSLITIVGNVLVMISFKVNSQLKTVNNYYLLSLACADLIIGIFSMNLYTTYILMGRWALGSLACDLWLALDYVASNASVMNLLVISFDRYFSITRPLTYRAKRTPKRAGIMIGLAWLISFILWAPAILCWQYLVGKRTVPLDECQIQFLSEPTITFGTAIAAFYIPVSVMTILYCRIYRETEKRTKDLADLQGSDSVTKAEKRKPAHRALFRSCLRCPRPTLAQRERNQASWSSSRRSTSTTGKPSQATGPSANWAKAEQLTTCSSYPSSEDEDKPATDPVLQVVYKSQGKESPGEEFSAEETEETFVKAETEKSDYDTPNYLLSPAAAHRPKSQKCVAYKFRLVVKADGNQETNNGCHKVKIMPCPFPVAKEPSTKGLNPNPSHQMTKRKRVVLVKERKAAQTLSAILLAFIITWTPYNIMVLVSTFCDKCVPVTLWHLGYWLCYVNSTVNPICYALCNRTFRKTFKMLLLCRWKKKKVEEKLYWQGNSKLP
#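 system = human M5 receptor in CHO-K1 cells | reagent = EC20 acetylcholine as agonist stimulus | compound dosing = single-point, 3 µM nominal | incubation = Fluo-8 loading 80 min at 37 °C plus 30 min room temperature | detection = Fluo-8 calcium dye fluorescence, kinetic read | benchmarks = low control EC20 acetylcholine (0%), high control EC100 acetylcholine (100%)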
# M4 antag = antagonists of human muscarinic M4 receptor (CHRM4) | 0.73% of 360,000 active | CHO-hM4 cells, ACh EC80, Fluo-8 calcium fluorescence | inhibition, % at 3 µM | P08173;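 active = inhibition above its plate's cutoff, the mean inhibition of sample wells plus 3 SD, cut at about 27% in these data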
# CHRM5 agonist = CHRM5 agonism in calcium assay | 0.19% of 360,000 active | CHO-K1 hM5 cells, Fluo-8 calcium fluorescence; 0% DMSO wells, 100% maximal acetylcholine response | AID 624037 | activation, % at 3 µM | P08912;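 active = activation above the run's mean over test compounds plus 3 SD, cut at about 23% in these data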;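 also: signal is peak over basal fluorescence ratio across the kinetic read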
# CHRM5 antagonist = CHRM5 antagonism in calcium assay. P08912. CHO-hM5 cells, Fluo-8 calcium fluorescence, ACh EC80. inhibition, % at 3 µM. 0.59% of 360,000 active;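 active = inhibition above a per-plate cutoff, the mean of that plate's test compounds plus 3 SD, cut at about 27% in these data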
# M4 ag = CHRM4 agonism in calcium assay | P08173 | CHO-K1 hM4/Gqi5, Fluo-8 calcium fluorescence; vehicle 0%, full acetylcholine response 100% | activation, % at 3 µM | 0.14% of 360,000 active | AID 624127;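 active = activation above the run mean over all test wells plus 3 SD, cut at about 32% in these data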;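 also: peak over basal fluorescence ratio per well then scaled between controls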
# Hits are given with their value; 0 = inactive. The list is not random: actives were taken first. Their share in the collection is about 1.8%.
SMILES,CHRM4 PAM,M5 PAM,M4 antag,CHRM5 agonist,CHRM5 antagonist,M4 ag
O=C1NC[C@@H](Cc2cccc3ccccc23)N(CCc2cccc(F)c2)C1=O,0,0,0,0,0,0
Cc1c(C(=O)NCc2ccc([N+](=O)[O-])cc2)sc(=O)n1Cc1ccc2c(c1)OCO2,0,0,0,25,0,0
Cc1ccccc1OCC(=O)NCC(=O)N/N=C/c1ccc(Br)o1,0,20,0,0,0,0
CCOC(=O)c1sc(NC(=O)CSc2n[nH]c(-c3ccccc3)n2)c(C#N)c1C,0,0,0,0,34,0
O=C(NNC(=O)c1cc(-c2cccnc2)nc2ccccc12)Nc1ccc(Cl)cc1,0,0,30.1,0,37.8,0
COc1ccc2[nH]cc(/C=N/NS(=O)(=O)c3ccc(C)cc3)c2c1,0,0,28,0,0,0
O=C(CN(Cc1ccco1)C(=O)c1ccc(F)cc1F)Nc1ccccc1C(F)(F)F,23,0,0,0,0,0
COC(=O)CNC(=O)CNC(=O)Nc1ccccc1,0,0,0,0,0,0
CC1=C(C(=O)N(C(C)C)C(C)C)CC(CC(=O)NCc2cccc3ccccc23)C(=O)N1Cc1ccccc1 (configuration not stated),0,0,0,0,0,0
CCC(C)N1CNc2c(c(=O)[nH]c(=S)n2-c2cccc(C)c2)C1 (configuration not stated),0,23,0,0,35,0
Cc1ccc(C)c(C(=O)CSc2n[nH]c(C(C)C)n2)c1,0,34,0,0,0,0
O=C(O)CSCC(=O)NCc1ccc(Cl)cc1,28,0,0,0,0,0
Cc1ccc(C(O)c2ncc(-c3ccc(Cl)cc3)[nH]2)cc1 (configuration not stated),0,0,0,0,0,0
Cc1ccc(C)c(N2CCN(S(=O)(=O)c3ccc4c(c3)NC(=O)CO4)CC2)c1,0,0,0,0,0,0
C(=C\c1ccccc1)/CN1CCN(C(c2cc3ccccc3o2)c2nnnn2-c2ccc3c(c2)OCCO3)CC1 (configuration not stated),0,0,0,0,42,0
CN(C)CCC#CC(O)(c1ccccc1)c1ccccc1,0,0,32,0,38,0
N#CCC(=O)Nc1ccc(C(=O)OCC(=O)Nc2ccccc2Sc2ccccc2)cc1,0,0,0,0,27.9,0
COc1ccc(OCCN2CCC(C(=O)NC(c3ccc(Cl)cc3)c3ncccc3C)CC2)cc1 (configuration not stated),0,0,0,0,0,0
CCOC(=O)C1CCCN(C(=O)Cc2ccc(C)cc2)C1 (configuration not stated),0,0,0,0,0,0
O=C(/C=C/c1ccc(F)cc1)NC(=S)Nc1ccccc1C(=O)NC1CCCCC1,0,21,0,0,0,0
CCCCC1CCC(c2nc(-c3ccccn3)no2)CC1 (configuration not stated),0,0,0,0,0,0
O=C(c1cccc(Oc2ccc([N+](=O)[O-])cc2Cl)c1)N1CCOCC1,0,0,0,0,27,0
COCCNc1nc(-c2ccc(Cl)cc2C)c2sccc2n1,0,0,0,0,0,0
O=C1Cc2ccccc2Sc2ccccc21,0,0,0,0,0,0
O=C1N/C(=C/c2ccc(N3CCCC3)cc2)C(=O)N1c1ccccc1,0,0,0,0,0,0
SMILES,CHRM4 PAM,M5 PAM,M4 antag,CHRM5 agonist,CHRM5 antagonist,M4 ag
Cc1nc(CN2CCN(Cc3nc(C(c4ccccc4)c4ccccc4)no3)CC2)cs1,0,0,0,0,33.5,0
COC(=O)[C@]12CCCCC=C1N(Cc1ccc3c(c1)OCO3)C(=O)[C@H](CC(=O)N1CCCCC1)C2,0,0,0,0,0,0
Cc1c(C(=O)N2CCCC(C)(C(=O)NS(=O)(=O)C3CC3)C2)oc2ccccc12 (configuration not stated),0,0,0,0,0,0
O=C(NCCCN1CCOCC1)c1ccc2c(=O)n(Cc3cccc(Br)c3)c(=S)[nH]c2c1,0,0,0,0,0,0
COCCCn1c(SCC(N)=O)nnc1-c1ccccc1,0,0,0,0,0,0
Cc1cc(F)cc(-c2cc(C(=O)NCc3ccco3)[nH]n2)c1,0,0,0,0,0,0
C#CCOCCOCCOCCNc1nc(N2CCN(C(=O)CCCCCCCCCCNC(=O)[C@@H](CCC(=O)O)n3cc(CCCCCN)nn3)CC2)nc(N2CCN(C(=O)CCCCCCCCCCNC(=O)[C@H](CO)n3cc(CCCCCN)nn3)CC2)n1,0,0,0,0,0,0
O=C(Nc1ccc2c(c1)OCCO2)Nc1ccc2c(c1)OCO2,0,0,0,0,0,0
CCCCC1Cc2[nH]c(=S)[nH]c(=O)c2C(c2ccc(F)cc2)O1 (configuration not stated),0,0,0,0,0,0
COc1ccc(OC)c2[nH]c(=O)c(CCNC(=O)c3ccc(S(=O)(=O)N(C)C)cc3)cc12,28,0,0,0,0,0
CCCN1CCC(=O)N(CCSc2ccc(C)cc2)CC1,0,0,0,0,0,0
O=[N+]([O-])c1ccc(CN2CCSCC2)cc1,0,21.5,0,0,0,0
CCC(=O)N(CC)c1nc(-c2ccc(OC)cc2)cs1,0,0,0,0,0,59
Cc1cccc(C)c1NC(=O)C(c1ccc(C(F)(F)F)cc1)n1c(=O)c(-c2ccccc2)nc2ccccc21 (configuration not stated),0,0,0,0,0,0
NCCCCCc1nnc(SC/C=C/c2ccccc2)o1,0,0,38.5,0,0,0
COc1ccccc1-c1csc(C(C)(O)c2ccccc2)n1 (configuration not stated),0,0,0,0,0,0
CCCCn1nnnc1C(c1cc2ccccc2o1)N1CCN(c2ccncc2)CC1 (configuration not stated),0,0,0,0,0,0
Cc1ccc(Cl)cc1-c1cc(C(=O)Nc2ccc(F)cc2)[nH]n1,0,0,0,0,0,0
CCN(CC)C(=O)C1=C(C)N(Cc2ccc(C(C)(C)C)cc2)C(=O)C(CC(=O)NCc2ccco2)C1 (configuration not stated),0,0,0,0,0,0
CCCS(=O)(=O)NC(=O)C1(C)CCN(C(=O)c2cccc(C(F)(F)F)c2)C1 (configuration not stated),0,0,0,0,0,0
Cc1ccc(OS(=O)(=O)c2c(C)nn(C)c2Cl)c(C)c1,0,0,43.3,0,30.5,0
CCCN(CC(=O)Nc1ccc(F)c(F)c1F)C(=O)C1CC(=O)N(Cc2ccccc2)C1 (configuration not stated),21,0,0,0,0,0
CS(=O)(=O)N1CCN(c2ccc([N+](=O)[O-])c3cccnc23)CC1,0,0,34.9,0,0,0
